The subject of experiment [1] is Monkey. In words: In vivo percent change of LDL cholesterol in monkeys at 20 mg/kg/day for 5 days dose. It is filed as functional, Cercopithecidae. In short, it runs like this: (§1)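 Cynomolgus monkeys (n = 4) were given 20 mg/kg po daily for 5 days, and controls received vehicle with 0.2% methocel. Animals were fasted overnight before the last dose and bled from the femoral vein 2 h after dosing on day 5, before feeding. Plasma lipids are expressed as % change from pretreatment, with one-sample t-tests.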

Experiment [2] relates to Monkey. Briefly: In vivo percent change of total cholesterol in monkeys at 20 mg/kg/day for 5 days dose c. In kind it is functional, Cercopithecidae. In short, it runs like this: as §1
The test system of experiment [3] is Monkey. Briefly: In vivo percent change of HDL cholesterol in monkeys at 20 mg/kg/day for 5 days dose. It is filed as functional, Cercopithecidae. In a few lines: as §1
Another experiment concerns the target T1, Squalene synthase (Rattus norvegicus, UniProt Q02769).
T1 sequence (Q02769 whole entry): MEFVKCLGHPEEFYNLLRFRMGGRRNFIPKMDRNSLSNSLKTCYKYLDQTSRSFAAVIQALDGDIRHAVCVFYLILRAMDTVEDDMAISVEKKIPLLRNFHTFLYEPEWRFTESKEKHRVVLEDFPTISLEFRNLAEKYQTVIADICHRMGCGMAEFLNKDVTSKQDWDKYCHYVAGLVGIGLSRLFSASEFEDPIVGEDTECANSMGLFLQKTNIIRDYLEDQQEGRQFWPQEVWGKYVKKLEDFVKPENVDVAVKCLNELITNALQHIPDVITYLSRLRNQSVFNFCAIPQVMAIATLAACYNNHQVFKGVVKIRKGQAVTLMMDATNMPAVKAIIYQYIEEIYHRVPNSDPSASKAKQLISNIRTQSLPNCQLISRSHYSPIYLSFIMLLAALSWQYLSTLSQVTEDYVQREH
Briefly: In vitro inhibitory activity against Squalene Synthase. In a few lines:
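Squalene synthase inhibition measured in a rat liver microsomal enzyme assay.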

Experiment [4] relates to Monkey. Briefly: In vivo percent change of total cholesterol in monkeys at 20 mg/kg/day for 5 days dose. It is filed as functional, Cercopithecidae. In short, it runs like this:
as §1

SMILES strings stand for the structures. pIC50: −log10 of the molar value.

Regarding `CCCN(Cc1ccc(Oc2ccccc2)cc1)C(=O)[C@@H]1[C@H](C(=O)O)[C@@H](C(=O)O)[C@H]1C(=O)N(CCC)Cc1ccc(Oc2ccccc2)cc1`, the Change in the experiment on Monkey [1] was -36%; with Monkey [2] it was -12%; with Monkey [3] it was -4%. With `CN(Cc1ccc(OCc2ccccc2)cc1)C(=O)[C@@H]1[C@H](C(=O)O)[C@@H](C(=O)O)[C@H]1C(=O)N(C)Cc1ccc(OCc2ccccc2)cc1`, the pIC50 on Squalene synthase was 5.00. Still for that read-out and setting: the value for `CN(Cc1cccc(Oc2ccccc2)c1)C(=O)[C@@H]1[C@H](C(=O)O)[C@@H](C(=O)O)[C@H]1C(=O)N(C)Cc1cccc(Oc2ccccc2)c1` was 5.10; that for `CC(C)N(Cc1ccc(Oc2ccccc2)cc1)C(=O)[C@@H]1[C@H](C(=O)O)[C@@H](C(=O)O)[C@H]1C(=O)N(Cc1ccc(Oc2ccccc2)cc1)C(C)C` was 6.85. Regarding `CC[C@H](C)C(=O)O[C@H]1C[C@@H](C)C=C2C=C[C@H](C)[C@H](CC[C@@H]3C[C@@H](O)CC(=O)O3)[C@H]21` [LOVASTATIN], the Change in the experiment on Monkey [1] was -21%; in the experiment with Monkey [3] it was -12%; in the experiment with Monkey [4], -19%.

A word on the pIC50: it is −log10 of the IC50, conventionally taken in molar units.
